The results in this text go back to ChEMBL document CHEMBL1159127 (Bioorg Med Chem, 2010).

For one data set, the system named is MCF7. Description: Toxicity in human MCF7 cells assessed as effect on cell viability after 24 hrs. Type of data set: cell-based. Particulars: mcf7, 24 h. A digest of the protocol:
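Same MCF-7 plating and 24 h compound exposure as the EROD assay. Medium was then removed, cells were detached with 0.25% trypsin/EDTA and counted.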

A short description of data set [1]: Thermodynamic aqueous solubility in equal volume of ethyl alcohol and 1/15M phosphate buffer at pH 7.4. The data set is classed as physicochemical. Particulars: 1:1 (v/v) ethyl alcohol / 1/15 M phosphate buffer. A digest of the protocol:
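About 1 mg solid ground in agate mortar, suspended in 1.0 mL of a 1:1 mix of 1/15 M phosphate buffer (pH 7.4) and EtOH, shaken 48 h at 25 °C. Filtered (0.22 µm), filtrate diluted in DMF, quantified by reversed-phase C18 HPLC with UV at 263–288 nm against a calibration curve, corrected for dilution.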

In data set [2] the target is T1, Aryl hydrocarbon receptor (Homo sapiens, UniProt P35869).
T1 sequence (P35869 whole entry): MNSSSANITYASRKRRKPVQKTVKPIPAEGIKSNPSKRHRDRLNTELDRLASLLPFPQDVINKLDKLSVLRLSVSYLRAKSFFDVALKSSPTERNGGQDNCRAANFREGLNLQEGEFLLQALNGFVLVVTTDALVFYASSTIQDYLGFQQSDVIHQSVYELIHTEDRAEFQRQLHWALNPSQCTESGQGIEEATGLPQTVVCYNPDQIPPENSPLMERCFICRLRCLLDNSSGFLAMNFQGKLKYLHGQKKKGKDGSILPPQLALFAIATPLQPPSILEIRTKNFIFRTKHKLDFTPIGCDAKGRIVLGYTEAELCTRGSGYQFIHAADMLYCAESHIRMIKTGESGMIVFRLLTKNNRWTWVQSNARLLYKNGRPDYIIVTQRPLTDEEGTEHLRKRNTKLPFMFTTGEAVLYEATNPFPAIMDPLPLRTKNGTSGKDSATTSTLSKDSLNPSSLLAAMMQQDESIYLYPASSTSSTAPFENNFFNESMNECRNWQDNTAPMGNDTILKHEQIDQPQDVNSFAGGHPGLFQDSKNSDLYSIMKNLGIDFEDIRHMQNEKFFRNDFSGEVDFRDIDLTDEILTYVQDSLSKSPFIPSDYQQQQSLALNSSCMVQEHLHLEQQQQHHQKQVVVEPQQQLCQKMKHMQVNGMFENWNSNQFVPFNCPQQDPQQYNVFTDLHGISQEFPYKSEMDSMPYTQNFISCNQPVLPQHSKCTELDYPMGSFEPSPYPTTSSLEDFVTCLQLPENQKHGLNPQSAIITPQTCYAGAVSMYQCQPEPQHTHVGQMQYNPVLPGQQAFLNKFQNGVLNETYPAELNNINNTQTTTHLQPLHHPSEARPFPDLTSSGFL
Description: Agonist activity at aryl hydrocarbon receptor in human MCF7 cells after 24 hrs CYP1A1-dependent EROD assay. Type of data set: functional, cell-based. The procedure, abridged:
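MCF-7 cells in high-glucose D-MEM with 10% FBS, plated at 5×10^5 cells/mL, settled 4.5 h at 37 °C, then exposed to compound (3% DMSO in added portion) for 24 h. Washed cells were given ethoxyresorufin, dicoumarol and NADPH in PBS for 150 min at 37 °C. Triplicate; EC50 derived.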

Data set [3] can be described thus: Aqueous solubility in phosphate buffer at pH 7.4. The data set is classed as physicochemical. The procedure, abridged: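 Thermodynamic solubility by the Avdeef–Testa approach. About 1 mg of ground compound went into 1.0 mL of 1/15 M phosphate buffer (pH 7.4) […], shaken 48 h at 25 °C, then filtered (0.22 µm). Filtrate was diluted in DMF and quantified by reversed-phase HPLC-UV (263–288 nm) against a calibration curve.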

The mark [4] stands for this setting: phosphate buffer, read-out: solubility.

Molecules are shown by their SMILES. Converted amounts (≈) assume the structure as drawn. A value given as a limit tells only on which side of the number the result lay.

As to `COc1ccccc1-c1cc(=O)c2c(ccc3ccccc32)o1`, in the data set with MCF7, the Activity entry is reported as “Non-toxic”. This molecule displayed a solubility (thermodynamic) in data set [1] of 45.8 µg/mL (≈ 151 µM). Besides, in data set [2], a half-maximal effect (EC50) was put at 270 nM.
`O=c1cc(-c2ccccc2F)oc2ccc3ccccc3c12`: the Activity result in the data set with MCF7 was “Non-toxic”. The same molecule had a thermodynamic solubility in data set [1] of 153 µg/mL (≈ 527 µM). In data set [2], this molecule came in with an EC50 of 330 nM.
In data set [3] (buffer), `O=C(NC[C@H](NS(=O)(=O)c1ccccc1)C(=O)O)c1ccc(N2CCC(NC3=NCCCN3)CC2)c(F)c1` yielded a solubility of 0.6 µg/mL (≈ 1.1 µM).
Consider `O=c1cc(-c2ccccc2)oc2ccc3ccccc3c12` [BETA-NAPHTHOFLAVONE], for which the solubility in data set [3] (setting [4]) is less than 0.15 µg/mL. Further, in the data set with MCF7, the Activity result is reported as “Non-toxic”. Further, the solubility (thermodynamic) in data set [1] was 84.6 µg/mL (≈ 311 µM).
Turning to `O=C(NC[C@H](NS(=O)(=O)c1ccccc1)C(=O)O)c1ccc(N2CCC(NC3=NCCCN3)CC2)cc1`, the solubility in data set [3] (setting [4]) was less than 0.1 µg/mL.
In the case of `Cc1cccc(C)c1-c1cc(=O)c2c(ccc3ccccc32)o1`, the Activity entry in the data set on MCF7 is recorded as “Non-toxic”. In data set [1], this molecule yielded a solubility (thermodynamic) of 1270 µg/mL (≈ 4230 µM). The molecule further came in with an EC50 in data set [2] of more than 10000 nM.
Turning to `O=c1cc(-c2c(F)cccc2F)oc2ccc3ccccc3c12`, the Activity result with MCF7 is reported as “Non-toxic”. For the same molecule, the thermodynamic solubility in data set [1] was 248 µg/mL (≈ 804 µM). In data set [2], the EC50 was determined as 200 nM.
In data set [3] (buffer), `O=C(NC[C@H](NS(=O)(=O)c1ccccc1)C(=O)O)c1ccc(N2CCC[C@H](N=C3NCCCN3)C2)cc1` returned a solubility of 3.5 µg/mL (≈ 6.62 µM).
On to `O=c1cc(-c2ccccn2)oc2ccc3ccccc3c12`, for which the Activity result with MCF7 is “Non-toxic”. In data set [1], this molecule had a solubility (thermodynamic) of 299 µg/mL (≈ 1090 µM). The molecule further yielded an EC50 in data set [2] of 450 nM.
The corresponding values for `Cc1ccccc1-c1cc(=O)c2c(ccc3ccccc32)o1` are “Non-toxic”, 262 µg/mL (≈ 915 µM) and more than 10000 nM.

Broadly, the solubility (thermodynamic) is the concentration in solution at equilibrium with solid. As a reminder, the EC50 is the midpoint of the concentration-response curve. A higher EC50 goes with a less potent agent. The term solubility denotes how much of the substance goes into solution per volume.
